Laboratory results: ChEMBL document CHEMBL1131116, “Design and synthesis of new potent C2-symmetric HIV-1 protease inhibitors. Use of L-mannaric acid as a peptidomimetic scaffold” (J Med Chem, 1998)
Converted amounts (≈) assume the structure as drawn.

Assays:
MT4 = experiment: In vitro anti-HIV activity in MT-4 cells by using an HIV cytopathic assay; assay type: functional; settings: Homo sapiens, read-out: ED50 (the source's name)
Summary of the method: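 HIV cytopathic assay in MT-4 cells, with cell protection quantified by the vital dye XTT. ED50 (µg/mL), the 50% inhibitory concentration, was calculated from the percent cytoprotection for each compound.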

[1] = target: T1, Human immunodeficiency virus type 1 protease (Human immunodeficiency virus 1, UniProt Q72874); experiment: Inhibitory activity against purified HIV-1 protease expressed in Escherichia coli in sensitive fluorometric assay
[2] = target: T1, Human immunodeficiency virus type 1 protease; experiment: inhibitory activity against purified HIV-1 protease in a standardized spectrophotometric assay expressed in E. inhibition
Summary of the method: (§1)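 Recombinant HIV-1 protease, cloned and heterologously expressed in E. coli, then purified. Inhibition was measured in a standardized spectrophotometric protease assay and reported as IC50 values.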

[3] = target: T1, Human immunodeficiency virus type 1 protease; experiment: inhibitory activity against purified HIV-1 protease in a standardized spectrophotometric assay expressed in E. coli; ni=no inhibition; summary of the method: as §1
[4] = target: T1, Human immunodeficiency virus type 1 protease; experiment: inhibitory activity against purified HIV-1 protease in a standardized spectrophotometric assay expressed in E. coli; ni= no inhibition; summary of the method: as §1
[5] = target: T1, Human immunodeficiency virus type 1 protease; experiment: inhibitory activity against purified HIV-1 protease in a standardized spectrophotometric assay expressed in Escherichia coli
[6] = target: T1, Human immunodeficiency virus type 1 protease; experiment: inhibitory activity against purified HIV-1 protease in a standardized spectrophotometric assay expressed in E. coli; ni = no inhibition; summary of the method: as §1
[7] = target: T1, Human immunodeficiency virus type 1 protease; experiment: Inhibitory activity against purified HIV-1 protease in a standardized spectrophotometric assay expressed in E. uM; summary of the method: as §1

In the case of `O=C(N[C@@H]1c2ccccc2C[C@@H]1O)[C@H](OCc1ccccc1)[C@H](O)[C@@H](O)[C@@H](OCc1ccccc1)C(=O)N[C@H]1c2ccccc2C[C@H]1O`, the EC50 (MT4) is reported as 0.06 µg/mL (≈ 0.0919 µM) and the Ki [1] is reported as 0.2 nM.

In the case of `CNC(=O)[C@H](CCSC)NC(=O)[C@H](OCc1ccccc1)[C@H](O)[C@@H](O)[C@@H](OCc1ccccc1)C(=O)N[C@@H](CCSC)C(=O)NC`, the Ki [1] is reported as 660 nM.

For `CC(C)[C@@H](CO)NC(=O)[C@H](OCc1ccccc1)[C@H](O)[C@@H](O)[C@@H](OCc1ccccc1)C(=O)N[C@H](CO)C(C)C`, the IC50 [2] was “Not Active”.

In the case of `CNC(=O)C(NC(=O)[C@H](OCc1ccccc1)[C@H](O)[C@@H](O)[C@@H](OCc1ccccc1)C(=O)NC(C(=O)NC)c1cccc(F)c1)c1cccc(F)c1` (stereo partly drawn), the IC50 [3] is reported as “Not Active” and the Ki [1] is reported as 81 nM.

`CC(C)c1nc(CN(C)C(=O)N[C@H](C(=O)N[C@@H](Cc2ccccc2)C[C@H](O)[C@H](Cc2ccccc2)NC(=O)OCc2cncs2)C(C)C)cs1` [RITONAVIR] showed an EC50 (MT4) of 0.05 µg/mL (≈ 0.0694 µM).

`CNC(=O)[C@@H](NC(=O)[C@H](OCc1ccccc1)[C@H](O)[C@@H](O)[C@@H](OCc1ccccc1)C(=O)N[C@H](C(=O)NC)C(C)C)C(C)C` gave an EC50 (MT4) of 0.9 µg/mL (≈ 1.46 µM) and a Ki [1] of 0.4 nM.

In the case of `COC(=O)[C@H](Cc1ccccc1)NC(=O)[C@H](OCc1ccccc1)[C@H](O)[C@@H](O)[C@@H](OCc1ccccc1)C(=O)N[C@@H](Cc1ccccc1)C(=O)OC`, the IC50 [4] is reported as “Not Active”.

For `O=C(NCc1cncs1)[C@H](OCc1ccccc1)[C@H](O)[C@@H](O)[C@@H](OCc1ccccc1)C(=O)NCc1cncs1`, the Ki [1] was 7100 nM.

In the case of `COC(=O)[C@@H](NC(=O)[C@H](OCc1ccccc1)[C@H](O)[C@@H](O)[C@@H](OCc1ccccc1)C(=O)N[C@H](C(=O)OC)C(C)C)C(C)C`, the IC50 [5] is reported as 5000 nM.

With `CNC(=O)C(NC(=O)[C@H](OCc1ccccc1)[C@H](O)[C@@H](O)[C@@H](OCc1ccccc1)C(=O)NC(C(=O)NC)[C@@H](C)O)[C@H](C)O` (stereo partly drawn) the IC50 [3] was “Not Active” and the Ki [1] was 500 nM.

With `O=C(NCCO)[C@H](OCc1ccccc1)[C@H](O)[C@@H](O)[C@@H](OCc1ccccc1)C(=O)NCCO` the IC50 [3] was “Not Active”.

`CC(C)[C@H](NC(=O)[C@H](OCc1ccccc1)[C@H](O)[C@@H](O)[C@@H](OCc1ccccc1)C(=O)N[C@H](C(=O)OCc1ccccc1)C(C)C)C(=O)OCc1ccccc1` was tested, and the IC50 [6] was “Not Active”.

In the case of `O=C(NCc1ccccn1)[C@H](OCc1ccccc1)[C@H](O)[C@@H](O)[C@@H](OCc1ccccc1)C(=O)NCc1ccccn1`, the IC50 [3] is reported as “Not Active”.

In the case of `Cc1ccc(NC(=O)[C@H](OCc2ccccc2)[C@H](O)[C@@H](O)[C@@H](OCc2ccccc2)C(=O)Nc2ccc(C)cc2O)c(O)c1`, the IC50 [7] is reported as “Not Active”.

`CNC(=O)[C@H](Cc1ccc(O)cc1)NC(=O)[C@H](OCc1ccccc1)[C@H](O)[C@@H](O)[C@@H](OCc1ccccc1)C(=O)N[C@@H](Cc1ccc(O)cc1)C(=O)NC` was tested, and the Ki [1] was 5000 nM and the IC50 [4] was “Not Active”.

For `O=C(NC1c2ccccc2CC1O)[C@H](OCc1ccccc1)[C@H](O)[C@@H](O)[C@@H](OCc1ccccc1)C(=O)N[C@H]1c2ccccc2C[C@H]1O` (single isomer, unassigned), the IC50 [3] was “Not Active”.

`CNC(=O)[C@H](Cc1ccccc1)NC(=O)[C@H](OCc1ccccc1)[C@H](O)[C@@H](O)[C@@H](OCc1ccccc1)C(=O)N[C@@H](Cc1ccccc1)C(=O)NC` was tested, and the IC50 [3] was “Not Active” and the Ki [1] was 140 nM.

`O=C(NCc1ccncc1)[C@H](OCc1ccccc1)[C@H](O)[C@@H](O)[C@@H](OCc1ccccc1)C(=O)NCc1ccncc1` was tested, and the IC50 [3] was “Not Active”.

`CC[C@@H](C)C(NC(=O)[C@H](OCc1ccccc1)[C@H](O)[C@@H](O)[C@@H](OCc1ccccc1)C(=O)NC(C(=O)NC)[C@@H](C)CC)C(=O)NC` (stereo partly drawn) was tested, and the EC50 (MT4) was 1 µg/mL (≈ 1.56 µM) and the Ki [1] was 0.9 nM.

With `COC(=O)[C@H](CC(C)C)NC(=O)[C@H](OCc1ccccc1)[C@H](O)[C@@H](O)[C@@H](OCc1ccccc1)C(=O)N[C@@H](CC(C)C)C(=O)OC` the IC50 [3] was “Not Active”.

Work on `CC(C)(C)NC(=O)[C@@H]1CN(Cc2cccnc2)CCN1C[C@@H](O)C[C@@H](Cc1ccccc1)C(=O)N[C@H]1c2ccccc2C[C@H]1O.O` [INDINAVIR] yielded an EC50 (MT4) of 0.04 µg/mL.

`O=C(NCc1cccnc1)[C@H](OCc1ccccc1)[C@H](O)[C@@H](O)[C@@H](OCc1ccccc1)C(=O)NCc1cccnc1` was tested, and the IC50 [3] was “Not Active”.

`Cc1cc(O)ccc1NC(=O)[C@H](OCc1ccccc1)[C@H](O)[C@@H](O)[C@@H](OCc1ccccc1)C(=O)Nc1ccc(O)cc1C` was tested, and the IC50 [7] was “Not Active”.

In the case of `O=C(NCc1c(F)cccc1Cl)[C@H](OCc1ccccc1)[C@H](O)[C@@H](O)[C@@H](OCc1ccccc1)C(=O)NCc1c(F)cccc1Cl`, the Ki [1] is reported as 2000 nM.

In the case of `CNC(=O)[C@@H](NC(=O)[C@H](OCc1ccccc1)[C@H](O)[C@@H](O)[C@@H](OCc1ccccc1)C(=O)N[C@H](C(=O)NC)c1ccccc1)c1ccccc1`, the IC50 [3] is reported as “Not Active”.

With `Cc1c(O)cccc1NC(=O)[C@H](OCc1ccccc1)[C@H](O)[C@@H](O)[C@@H](OCc1ccccc1)C(=O)Nc1cccc(O)c1C` the IC50 [7] was “Not Active”.
